Our source for the IC50 and inhibition of growth values is ChEMBL document CHEMBL5357072, “Structural Modification of Noscapine via Photoredox/Nickel Dual Catalysis for the Discovery of S-Phase Arresting Agents” (ACS Med Chem Lett, 2024).

The test system of assay [1] is MOLM-13. Description: Antiproliferative activity against human MOLM-13 cells assessed as inhibition of cell growth incubated for 48 hrs by CCK8 assay. The assay is classed as functional, cell-based. The note with it: MOLM-13, 48 h. The procedure, abridged: (§1)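 CCK-8 growth-inhibition assay in the malignant haematological lines MOLM-13, NB4 and Jeko-1 and in normal PBMC. Cells were treated across a range of doses and IC50 taken as the half-maximal growth-inhibitory concentration. Data are mean ± SD of triplicate samples, and experiments were repeated at least three times.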
Background: Tetrazolium dyes change colour on reduction, which living cells bring about.

Assay [2] relates to NB-4. The experiment in a line: Antiproliferative activity against human NB4 cells assessed as inhibition of cell growth incubated for 48 hrs by CCK8 assay. The assay is classed as functional, cell-based. The note with it: NB-4, 48 h. The procedure, abridged: as §1
In assay [3] the test system is JeKo-1. The experiment in a line: Antiproliferative activity against human JeKo-1 cells assessed as inhibition of cell growth incubated for 48 hrs by CCK8 assay. The assay is classed as functional, cell-based. The note with it: JeKo-1, 48 h. The procedure, abridged:
as §1

Assay [4] has as its system NB-4. The experiment in a line: Antiproliferative activity against human NB4 cells assessed as cell growth inhibition at 10 uM incubated for 48 hrs by CCK8 assay relative to control. The note with it: read-out: GI. The assay is classed as functional. The procedure, abridged:
(§2)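 Single-concentration screen of six cancer cell lines. Cells were exposed to 10 μM compound and growth was measured by CCK-8 assay. Results are reported as inhibition rate at 10 μM.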

Assay [5] deals with MOLM-13. Description: Antiproliferative activity against human MOLM-13 cells assessed as cell growth inhibition at 10 uM incubated for 48 hrs by CCK8 assay relative to control. The assay is classed as functional. The note with it: read-out: GI. The procedure, abridged: as §2
A further assay concerns A549. The experiment in a line: Antiproliferative activity against human A549 cells assessed as cell growth inhibition at 10 uM incubated for 48 hrs by CCK8 assay relative to control. The assay is classed as functional. As to conditions: read-out: GI. The procedure, abridged:
as §2

Assay [6] relates to JeKo-1. Description: Antiproliferative activity against human JeKo-1 cells assessed as cell growth inhibition at 10 uM incubated for 48 hrs by CCK8 assay relative to control. The assay is classed as functional. As to conditions: read-out: GI. The procedure, abridged: as §2
Another assay has as its system U-251. Description: Antiproliferative activity against human U-251 cells assessed as cell growth inhibition at 10 uM incubated for 48 hrs by CCK8 assay relative to control. The assay is classed as functional. The note with it: read-out: GI. The procedure, abridged: as §2
The subject of another assay is HeLa. The experiment in a line: Antiproliferative activity against human HeLa cells assessed as cell growth inhibition at 10 uM incubated for 48 hrs by CCK8 assay relative to control. The assay is classed as functional. The note with it: read-out: GI. The procedure, abridged: as §2

On to `CCNC(=O)N1CCc2c(CC3CN(C(=O)OCc4ccccc4)C3)c3c(c(OC)c2[C@@H]1[C@H]1OC(=O)c2c1ccc(OC)c2OC)OCO3`, for which the results for the 50% inhibitory concentration (IC50) in the assay with MOLM-13 [1], in the assay on NB-4 [2] and with JeKo-1 [3] were 6.47 µM, 10.4 µM and 6.97 µM, respectively.
Consider `COc1ccc2c(c1OC)C(=O)O[C@@H]2[C@H]1c2c(c(CC3CN(C(=O)OCc4ccccc4)C3)c3c(c2OC)OCO3)CCN1C`, for which the IC50 turned out to be 4.37 µM with MOLM-13 [1], 10.7 µM in the assay on NB-4 [2] and 5.11 µM in the assay with JeKo-1 [3].
Taken in the same sequence, the figures for `COc1ccc2c(c1OC)C(=O)O[C@@H]2[C@H]1c2c(c(CC3CN(C)C3)c3c(c2OC)OCO3)CCN1C` were over 20 µM, over 20 µM and over 20 µM.
In the case of `COc1ccc2c(c1OC)C(=O)O[C@@H]2[C@H]1c2c(c(C3CC3)c3c(c2OC)OCO3)CCN1C(=O)OC(C)(C)C`, the inhibition of growth at 10 µM with NB-4 [4] is 7.63%; with MOLM-13 [5], 19.5%; in the assay with A549, under 5%; in the assay on JeKo-1 [6], 6.87%; in the assay on U-251, under 5%; in the assay on HeLa, under 5%.
Regarding `COc1ccc2c(c1OC)C(=O)O[C@@H]2[C@H]1c2c(c(C3CN(C(=O)OC(C)(C)C)C3)c3c(c2OC)OCO3)CCN1C(=O)OC(C)(C)C`, the inhibition of growth at 10 µM is 30.1% with NB-4 [4]; 49.7% in the assay on MOLM-13 [5]; under 5% with A549; 17.6% in the assay with JeKo-1 [6]; under 5% in the assay with U-251; under 5% in the assay with HeLa.
As for `COc1ccc2c(c1OC)C(=O)O[C@@H]2[C@H]1c2c(c(CC3CCN3C(=O)OC(C)(C)C)c3c(c2OC)OCO3)CCN1C(=O)OC(C)(C)C` (stereo not given in full), the inhibition of growth at 10 µM in the assay with NB-4 [4] is 13.8%; with MOLM-13 [5], 43.2%; in the assay with A549, under 5%; with JeKo-1 [6], 12.9%; with U-251, under 5%; with HeLa, under 5%.
As for `COc1ccc2c(c1OC)C(=O)O[C@@H]2[C@H]1c2c(c(CC3CN(C(C)=O)C3)c3c(c2OC)OCO3)CCN1C`, the half-inhibitory concentration (IC50) with MOLM-13 [1], with NB-4 [2] and in the assay with JeKo-1 [3] was over 20 µM throughout.
Consider `COc1ccc2c(c1OC)C(=O)O[C@@H]2[C@H]1c2c(c(CC3CCCC3)c3c(c2OC)OCO3)CCN1C(=O)OC(C)(C)C`, for which the inhibition of growth at 10 µM is 20.8% in the assay on NB-4 [4]; 51.3% with MOLM-13 [5]; under 5% in the assay with A549; 6.68% with JeKo-1 [6]; 12% in the assay on U-251; under 5% in the assay with HeLa.
On to `CCC(C)Cc1c2c(c(OC)c3c1OCO3)[C@H]([C@H]1OC(=O)c3c1ccc(OC)c3OC)N(C(=O)OC(C)(C)C)CC2` (stereo not given in full), for which the inhibition of growth at 10 µM with NB-4 [4] was 9.33%; with MOLM-13 [5], 51.2%; in the assay on A549, under 5%; in the assay on JeKo-1 [6] it was 24%; in the assay with U-251, under 5%; in the assay with HeLa, 6.92%.
Regarding `COc1ccc2c(c1OC)C(=O)O[C@@H]2[C@H]1c2c(c(C3COC3)c3c(c2OC)OCO3)CCN1C(=O)OC(C)(C)C`, the inhibition of growth at 10 µM is 9.21% with NB-4 [4]; 11.7% in the assay with MOLM-13 [5]; under 5% with A549; 13.3% in the assay with JeKo-1 [6]; 12.3% in the assay on U-251; 14.9% with HeLa.
Take `COCCCc1c2c(c(OC)c3c1OCO3)[C@H]([C@H]1OC(=O)c3c1ccc(OC)c3OC)N(C(=O)OC(C)(C)C)CC2`: the inhibition of growth at 10 µM with NB-4 [4] was 27.2%; with MOLM-13 [5], 30.4%; with A549, under 5%; with JeKo-1 [6], 23.3%; in the assay with U-251, under 5%; with HeLa, under 5%.
Turning to `COc1ccc2c(c1OC)C(=O)O[C@@H]2[C@H]1c2c(c(C3CCOC3)c3c(c2OC)OCO3)CCN1C(=O)OC(C)(C)C` (stereo not given in full), the inhibition of growth at 10 µM in the assay with NB-4 [4] is 23.3%; with MOLM-13 [5], 43.6%; in the assay with A549 it was under 5%; in the assay on JeKo-1 [6] it was 20.8%; in the assay on U-251, 32.1%; in the assay with HeLa it was under 5%.
With `COc1ccc2c(c1OC)C(=O)O[C@@H]2[C@H]1c2c(c(CC3CCCCC3)c3c(c2OC)OCO3)CCN1C(=O)OC(C)(C)C`, the inhibition of growth at 10 µM with NB-4 [4] is under 5%; with MOLM-13 [5], 29.3%; in the assay with A549, under 5%; with JeKo-1 [6], under 5%; with U-251, under 5%; in the assay on HeLa, under 5%.
Consider `COc1ccc2c(c1OC)C(=O)O[C@@H]2[C@H]1c2c(c(C3CCOCC3)c3c(c2OC)OCO3)CCN1C(=O)OC(C)(C)C`, for which the inhibition of growth at 10 µM in the assay on NB-4 [4] is 4.36%; in the assay with MOLM-13 [5], 36.8%; with A549, under 5%; with JeKo-1 [6], 12%; with U-251, under 5%; with HeLa, under 5%.
For `COc1ccc2c(c1OC)C(=O)O[C@@H]2[C@H]1c2c(c(CCCC(F)(F)F)c3c(c2OC)OCO3)CCN1C(=O)OC(C)(C)C`, the inhibition of growth at 10 µM is 31.5% in the assay on NB-4 [4]; 36% in the assay on MOLM-13 [5]; under 5% in the assay with A549; 25.6% in the assay on JeKo-1 [6]; under 5% in the assay with U-251; under 5% in the assay with HeLa.
As for `COc1ccc2c(c1OC)C(=O)O[C@@H]2[C@H]1c2c(c(CC3CCOCC3)c3c(c2OC)OCO3)CCN1C(=O)OC(C)(C)C`, the inhibition of growth at 10 µM in the assay on NB-4 [4] is 4.77%; in the assay with MOLM-13 [5], 48.4%; with A549, under 5%; in the assay on JeKo-1 [6], 20.4%; in the assay on U-251, 13.2%; with HeLa it was 23%.
`COc1ccc2c(c1OC)C(=O)O[C@@H]2[C@H]1c2c(c(CC3(F)CN(C(=O)OC(C)(C)C)C3)c3c(c2OC)OCO3)CCN1C(=O)OC(C)(C)C`: the inhibition of growth at 10 µM was 42.5% in the assay with NB-4 [4]; 61.5% in the assay on MOLM-13 [5]; under 5% in the assay with A549; 43.9% in the assay on JeKo-1 [6]; under 5% in the assay with U-251; 8.57% in the assay with HeLa.
As to `COc1ccc2c(c1OC)C(=O)O[C@@H]2[C@H]1c2c(c(CC3CCC3)c3c(c2OC)OCO3)CCN1C(=O)OC(C)(C)C`, the inhibition of growth at 10 µM in the assay on NB-4 [4] was 8.8%; in the assay with MOLM-13 [5], 53.1%; with A549, under 5%; with JeKo-1 [6] it was 6.67%; in the assay with U-251, under 5%; with HeLa it was under 5%.
`COc1ccc2c(c1OC)C(=O)O[C@@H]2[C@@H]1NCCc2c(CC3CN(C(=O)OCc4ccccc4)C3)c3c(c(OC)c21)OCO3`: the figures for the IC50 in the assay with MOLM-13 [1], in the assay on NB-4 [2] and in the assay with JeKo-1 [3] were 7.78 µM, 13.2 µM and 7.57 µM, respectively.
On to `COc1ccc2c(c1OC)C(=O)O[C@@H]2[C@H]1c2c(c(CCCc3ccccc3)c3c(c2OC)OCO3)CCN1C(=O)OC(C)(C)C`, for which the inhibition of growth at 10 µM is 25.1% in the assay with NB-4 [4]; 63.2% with MOLM-13 [5]; under 5% in the assay with A549; 13.7% in the assay on JeKo-1 [6]; under 5% with U-251; under 5% with HeLa.

As usually defined, the IC50 is the concentration needed to halve the response being measured.
